Experimental findings from ChEMBL document CHEMBL4359864, “The synthesis and in vitro biological evaluation of novel fluorinated tetrahydrobenzo[j]phenanthridine-7,12-diones against Mycobacterium tuberculosis” (Eur J Med Chem, 2019) are described below.

SMILES strings stand for the structures.

In the assay the test system is Mycobacterium tuberculosis variant bovis BCG. Nature of the assay: Antimycobacterial activity against Mycobacterium bovis BCG ATCC 35737 by resazurin dye based fluorimetric assay. The assay is classed as functional, organism-based. In short, it runs like this:
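Resazurin microtiter method as for the bacterial panel. Mycobacteria grown in 7H9 with 10% OADC and 0.5% glycerol; for BCG, 0.05% Tween 80 replaced the glycerol. Cultures were sonicated and needle-passed to single cells. Incubation at 37°C, or 32°C for M. marinum. Fluorescence read at ex 550/em 590 nm; mean of triplicates.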
With `COc1c(N2C[C@@H]3CCCN[C@@H]3C2)c(F)cc2c(=O)c(C(=O)O)cn(C3CC3)c12` [MOXIFLOXACIN], 0.03 µM corresponded to half-maximal inhibition (IC50). Compound `O=C1C2=C(C(=O)c3c1cnc1cc(F)ccc31)C1CCC2C1` (configuration not stated) gave an IC50 of 17.4 µM. Compound `O=C1C2=C(C(=O)c3c1cnc1ccc(F)cc31)C1CCC2C1` (configuration not stated) displayed an IC50 of 10.3 µM. For `O=C1C2=C(C(=O)c3c1cnc1c(F)cccc31)C1CCC2C1` (configuration not stated) the value was 5.03 µM; for `O=C1C2=C(C(=O)c3c1cnc1ccc(C(F)(F)F)cc31)C1CCC2C1` (configuration not stated), 12.5 µM. `O=C1C2=C(C(=O)c3c1cnc1ccccc31)C1CCC2C1` (configuration not stated): the IC50 was 7.9 µM. On to `O=C1C2=C(C(=O)c3c1cnc1cc(C(F)(F)F)ccc31)C1CCC2C1` (configuration not stated), for which the IC50 worked out at 15 µM.
